High-throughput results from PubChem BioAssay.
Shown are actives, neighbours in structure and some others; about 2.5% of the full set was active somewhere.
OX1R antag-1 – OX1R (human) antagonism. O43613. OX1R-expressing cells, FRET antagonist read-out. inhibition, % at 6.6 µM. 1.8% of 330,000 active. AID 485270; in the data active = inhibition mostly above about 38%, no sharp cut-off; inactive = mostly below about 40%
TRPML3 agonist – human mucolipin-3 channel agonism | Q8TDD5 | HEK293 TRPML3-YFP, Fluo-8 calcium fluorescence; 100% = the carbachol control signal | activation, % at 3 µM | 0.29% of 220,000 active | AID 1448;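 active = activation above its plate's cutoff, the mean activation of the plate's test wells plus 3 SD, cut at about 12% in these data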
Target sequence (Q8TDD5 whole entry, looked up): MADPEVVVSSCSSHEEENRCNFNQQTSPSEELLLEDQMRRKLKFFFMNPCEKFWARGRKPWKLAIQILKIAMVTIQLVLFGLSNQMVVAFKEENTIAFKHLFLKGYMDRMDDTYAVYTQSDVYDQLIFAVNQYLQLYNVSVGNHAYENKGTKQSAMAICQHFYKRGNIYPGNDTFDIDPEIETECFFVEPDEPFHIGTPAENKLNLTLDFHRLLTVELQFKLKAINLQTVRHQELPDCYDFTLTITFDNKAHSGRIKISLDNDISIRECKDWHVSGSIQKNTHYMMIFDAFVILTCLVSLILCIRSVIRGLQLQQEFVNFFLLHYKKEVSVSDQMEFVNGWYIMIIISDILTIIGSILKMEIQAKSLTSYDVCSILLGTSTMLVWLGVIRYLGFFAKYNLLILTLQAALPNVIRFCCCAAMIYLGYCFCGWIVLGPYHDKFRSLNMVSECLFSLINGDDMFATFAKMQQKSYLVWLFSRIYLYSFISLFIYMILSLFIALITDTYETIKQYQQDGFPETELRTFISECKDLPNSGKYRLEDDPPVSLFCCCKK
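Test system: HEK293 cells stably carrying human TRPML3-YFP; Doses: single dose, 3 µM final nominal compound, 0.3% DMSO final; Schedule: dye loading 1 h 37 °C then 30 min ambient, 125 s read; Technique: Fluo-8 calcium fluorescence; Benchmarks: high control carbachol 87 µM, low control DMSO.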
CHO parental Ca – counter-screen for OX1R antagonists: effect in parental CHO cells | 0.63% of 330,000 active | parental CHO-K1, ATP-induced calcium, Fluo-8 fluorescence | inhibition, % at 5.6 µM;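 active = inhibition above that plate's mean sample inhibition plus 3 SD, cut at about 26% in these data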
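Test system: untransfected parental CHO cell line; also added: ATP stimulus; dosing: 5.6 µM, single dose; signal: calcium-sensitive Fluo-8 fluorescence; measure: percent inhibition of ATP-evoked calcium rise, normalized to controls; benchmarks: low control ATP plus DMSO, high control DMSO only; replication: one well per compound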
OX1R antag-2 – antagonists of human orexin 1 receptor. CHO/OX1R cells, Fluo-8 calcium fluorescence, orexin A. 0.43% of 330,000 active. inhibition, % at 5 µM. AID 434989;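 active = inhibition above its plate's threshold, mean inhibition of all tested compounds on the plate plus 3 SD, cut at about 37% in these data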
TRPN1 ag – zebrafish TRPN1 (NompC) channel agonism; HEK293 zebrafish TRPN1-YFP, Fluo-8 calcium fluorescence; 100% = response to 87 µM carbachol; 0.18% of 220,000 active; activation, % at 3 µM;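 active = activation above its plate's cutoff, the mean activation of test wells on that plate plus 3 SD, cut at about 19% in these data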
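Assay system: Zebrafish TRPN1-YFP in HEK293 cells | Incubation: Dye loading 1 h at 37 °C, then 30 min room temperature | Measured by: Kinetic Fluo-8 fluorescence, ex 470-495, em 515-575 nm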
Of the large screens only hits and unclear results are named; the others gave an inactive call.

O=C(COC(=O)/C=C/c1ccccc1)Nc1nnc(-c2ccccc2)o1	none (no result: TRPML3 agonist, TRPN1 ag)
Cc1ccc(S(=O)(=O)NCc2ccc3c(c2)OCO3)cc1C	none (no result: TRPML3 agonist, TRPN1 ag)
CC(=O)Nc1ccc(NC(=S)NC(=O)c2oc3ccccc3c2C)cc1	none
COc1ccccc1/C=N\NC(=O)c1ccc(COc2ccc(C)c(C)c2)o1	none (no result: TRPML3 agonist, TRPN1 ag)
Cc1c(NC(=O)C(C)OC(=O)c2sc3ccccc3c2Cl)c(=O)n(-c2ccccc2)n1C (centres undefined)	none
O=C1C=C(Nc2cccc3cccnc23)c2ccccc2C1=O	OX1R antag-1 64.4 (no result: TRPML3 agonist, TRPN1 ag)
Cc1ccc(N=Nc2c(N)nn3c(C)cc(C)nc23)cc1	none
O=C1c2ccc3c4c(ccc(c24)C(=O)N1CCCCO)C(=O)N(CCCCO)C3=O	none (no result: OX1R antag-1, CHO parental Ca, OX1R antag-2)
COc1ccc(/C=C2\SC(=S)N(CC3CCCO3)C2=O)cc1 (centres undefined)	none
Cc1nnc(N/N=C/c2c(Cl)cccc2Cl)n1N	OX1R antag-1 61
O=C(NCCn1cc(SCc2ccccc2)c2ccccc21)c1ccccc1F	CHO parental Ca 66
Cc1csc(SCC(=O)c2cc(C)n(Cc3cccs3)c2C)n1	CHO parental Ca 42
Cc1cc(C)c(OCC(=O)Nc2ccc(NC(=O)c3ccco3)cc2)c([N+](=O)[O-])c1	none
CCC(=O)Nc1ccc(NC(=O)c2oc3ccccc3c2C)cc1	OX1R antag-1 47 (no result: TRPML3 agonist, TRPN1 ag)
O=c1[nH]c(-[n+]2ccccc2)c(/C=N/N=C(\[O-])c2ccccc2)s1	OX1R antag-1 41
CN1/C(=C\C(=O)COC(=O)Cn2nnc(-c3ccccc3)n2)C(C)(C)c2ccccc21	CHO parental Ca 54.1
CCc1c2ccccc2nn1-c1ccccc1C(=O)C(C)=O	none (no result: TRPML3 agonist, TRPN1 ag)
O=C(COC(=O)c1cccc([N+](=O)[O-])c1)NC1CCCC1	none (no result: TRPML3 agonist, TRPN1 ag)
COC(=O)c1sc(NC(=S)NC(=O)c2cccc(Br)c2)nc1C	none (no result: TRPML3 agonist, TRPN1 ag)
CCCCNc1c(-c2cccc(-c3ccc(OC)cc3)c2)nc2ccc(C)cn12	CHO parental Ca 74, OX1R antag-2 46 (no result: TRPML3 agonist, TRPN1 ag)
COc1ccc(S(=O)(=O)Nc2ccccc2-c2nnn(CC(=O)Nc3ccccc3OC)n2)cc1	OX1R antag-1 60, CHO parental Ca 44
Cc1ccc2c(c1)nnn2C1CCN(S(=O)(=O)c2ccc(C(=O)N3C(C)CCCC3C)cc2)CC1 (centres undefined)	CHO parental Ca 56, OX1R antag-2 59
Cc1ccc(CNC(=O)c2cc3c(C)nc4ccccc4c3o2)cc1	OX1R antag-1 56.8
COC(=O)c1ccccc1-c1ccc(/C=N/NC(N)=O)o1	none
Cc1ccc(S(=O)(=O)Nc2cccc3cccnc23)cc1	CHO parental Ca 42
Cc1cc2ccccc2n2c(SCC(=O)N3CCc4ccccc4C3)nnc12	OX1R antag-1 73
C=CCn1c(-c2ccc(S(=O)(=O)N3CCOCC3)cc2)csc1=Nc1ccccc1	CHO parental Ca 39
O=[N+]([O-])c1ccc(S(=O)(=O)NCCc2cn3ccccc3n2)cc1	OX1R antag-1 42
O=C(/C=C/c1ccc([N+](=O)[O-])cc1)N1CCN(Cc2ccccc2)CC1	none (no result: TRPML3 agonist, TRPN1 ag)
COc1ccc(CCN2CC(C(=O)OCC(=O)N(C)Cc3ccccc3)CC2=O)cc1OC (centres undefined)	none (no result: TRPML3 agonist, TRPN1 ag)
Cc1cc2c(NCCc3ccccc3)ncnc2s1	OX1R antag-1 54, CHO parental Ca 64, OX1R antag-2 49 (no result: TRPML3 agonist, TRPN1 ag)
COc1cc(OC)cc(C(=O)NCC(=O)OCC(=O)/C=C2/N(C)c3ccccc3C2(C)C)c1	none
CCOC(=O)c1c(NC(=O)CSc2nc3cc(Cl)ccc3s2)sc(C(C)=O)c1C	none
CCCCCCCCCCOC(=O)Cn1c(COc2ccccc2)[n+](C)c2ccccc21	CHO parental Ca 62, OX1R antag-2 73 (no result: TRPML3 agonist, TRPN1 ag)
COc1ccc(C)cc1NC(=O)C1CCCN(S(=O)(=O)c2cccs2)C1 (centres undefined)	OX1R antag-1 37 (no result: TRPML3 agonist, TRPN1 ag)
O=C(Nc1ccc(F)cc1)C1CCCN1S(=O)(=O)c1cccc2nsnc12 (centres undefined)	OX1R antag-1 75
O=S(=O)(Nc1cc(Cl)ccc1N1CCCCC1)c1cccs1	none
CC1Cc2ccccc2N1CC(=O)Nc1ccc2c(c1)OCCCO2 (centres undefined)	none (no result: TRPML3 agonist, TRPN1 ag)
COc1ccc(Cl)cc1NS(=O)(=O)c1c(C)[nH]c(C)c1C(=O)N1CCCCC1	OX1R antag-1 49 (no result: TRPML3 agonist, TRPN1 ag)
N#CC(C#N)=C1c2cc(S(=O)(=O)NCCO)ccc2-c2ccc(S(=O)(=O)NCCO)cc21	OX1R antag-1 69
COc1c2ccoc2c(OC[C@@H](O)C(C)(C)OC)c2oc(=O)ccc12	none
O=C(c1cc(S(=O)(=O)N2CCN(c3ccccc3)CC2)ccc1Cl)N1CCCC(C(F)(F)F)C1 (centres undefined)	none (no result: TRPML3 agonist, TRPN1 ag)
Cc1c(O)nc2ccccn2c1=O	none
N#Cc1nc(Cc2ccccc2)oc1NCc1cccnc1	none
Cc1cc(C)c2c(N)c(C(=O)Nc3ncc(C)s3)sc2n1	OX1R antag-1 51
CCN1C(=O)c2cccc3c(N)ccc(c23)C1=O	CHO parental Ca 46, OX1R antag-2 58 (no result: TRPML3 agonist, TRPN1 ag)
COc1ccc(CC(=O)Nc2ccc(S(=O)(=O)N(C)C3CCN(C)CC3)cc2)cc1	none (no result: TRPML3 agonist, TRPN1 ag)
CC(c1ccco1)N(C(=O)c1ccccc1NS(=O)(=O)c1cccc([N+](=O)[O-])c1)c1ccccn1 (centres undefined)	OX1R antag-1 63
O=C(O)c1ccc(C(=O)c2ccc3c(c2)C(=O)N(CCO)C3=O)cc1	OX1R antag-1 74
CN(C(=O)COC(=O)c1nn(C)c(=O)c2ccccc12)c1c(N)n(Cc2ccccc2)c(=O)[nH]c1=O	none (no result: TRPML3 agonist, TRPN1 ag)
N#Cc1ccccc1OCC(=O)N1CCN(S(=O)(=O)c2ccc(Cl)cc2)CC1	none (no result: TRPML3 agonist, TRPN1 ag)
COc1cc(CCCN2CCNC[C@H]2Cc2cccc3ccccc23)cc(OC)c1OC	none (no result: TRPML3 agonist, TRPN1 ag)
Cc1ccc(S(=O)(=O)N(C)C)cc1NC(=O)COC(=O)COc1ccccc1[N+](=O)[O-]	none
COC(=O)c1ccc(NC(=O)CSc2ccccc2)cc1	CHO parental Ca 54, OX1R antag-2 54
COc1ccc(NC(=O)Nc2ccc3c(c2)CCC3)cc1OC	none
Cc1ccc(C)c(N=Nc2ccc(O)c3ncccc23)c1	CHO parental Ca 37
CCC(=O)N1CCN=C1SCc1c(F)cccc1Cl	none (no result: TRPML3 agonist, TRPN1 ag)
CCOc1ccc(S(=O)(=O)Nc2nc3ccccc3nc2-n2ccc(=NC(=O)c3ccccc3C)cc2)cc1	TRPML3 agonist 14, TRPN1 ag 37
COc1ccc(Br)cc1C(=O)Nc1cccc(NC(=O)c2ccco2)c1	OX1R antag-1 44
CN(C)CCCN1C(=O)c2cccc3c(Br)ccc(c23)C1=O	OX1R antag-1 64
Cc1cc(C(=O)OCC(=O)NCc2cccs2)ccc1[N+](=O)[O-]	none (no result: TRPML3 agonist, TRPN1 ag)
CCc1ccc(C(=O)NNC(=O)CN2C(=O)NC3(CCCC3)C2=O)cc1	none (no result: TRPML3 agonist, TRPN1 ag)
COc1ccc2cc(CO)c3cc(OC)c(OC)cc3c2c1	none (no result: TRPML3 agonist, TRPN1 ag)
CCOCCCN1C(=O)C(=O)N(CC(=O)N2c3ccccc3NC(=O)CC2C)C1=O (centres undefined)	none (no result: TRPML3 agonist, TRPN1 ag)
COc1ccccc1C(=O)N/C(=C\c1cn(C)c2ccccc12)C(=O)N1CCCC1	OX1R antag-1 49.9 (no result: TRPML3 agonist, TRPN1 ag)
